Experimental data reported in ChEMBL document CHEMBL1221395, “Synthesis, anticancer activity and mitochondrial mediated apoptosis inducing ability of 2,5-diaryloxadiazole-pyrrolobenzodiazepine conjugates” (Bioorg Med Chem, 2010).
Blank lines part the entries; values can stand above or below the compound they belong to. The source made the active and inactive calls. No cut-off for these calls is given here.

How the values were obtained:
[1] = system: ZR-75-1; experiment: Cytotoxicity against human ZR-75-1 cells by SRB assay
[2] = system: A-375; experiment: Cell cycle arrest in human A375 cells assessed as accumulation at Sub-G1 phase after 24 hrs by FACS flow cytometry; set-up: concentration or dose not given beside the values
[3] = system: A549; experiment: Cytotoxicity against human A549 cells after 24 hrs by WST-1 assay; type: functional; details: A549, 24 h
[4] = system: A-375; experiment: Cell cycle arrest in human A375 cells assessed as accumulation at G2/M phase after 24 hrs by FACS flow cytometry; set-up: concentration or dose not given beside the values
[5] = system: A-375; experiment: Antitumor activity against human A375 cells assessed as upregulation of pRb protein level at 4 uM after 24 hrs by Western blotting; type: functional, cell-based
How it was run: (§1)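 A375 cells treated at 4 µM for 24 h. Lysates cleared at 12,000 rpm for 10 min, and protein quantified by Bradford. 30 µg per lane run on 12% SDS-PAGE and transferred to PVDF. Blocked 2 h in TBST with 5% blocking powder. Primary antibody overnight at 4 °C, HRP secondary (1:2000) 1 h at room temperature. β-actin used as loading control; untreated cells as control.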

[6] = system: Calf thymus DNA; experiment: Binding affinity to calf thymus DNA assessed as change in melting temperature after 18 hrs; type: nucleic-acid assay; details: Bos taurus
How it was run: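 Thermal melting with duplex CT-DNA (100 µM in phosphate) and ligand (20 µM), added from methanol stock, [PBD]/[DNA] 1:5, in 10 mM sodium phosphate + 1 mM EDTA, pH 7.00; incubated at 37 °C for 18 h. A260 monitored while heating at 1 °C/min over 40–90 °C. Tm taken from d(A260)/dT maxima, corrected for methanol; ΔTm = Tm(DNA+ligand) − Tm(DNA alone); at least three determinations.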

[7] = system: A-375; experiment: Cell cycle arrest in human A375 cells assessed as accumulation at S phase after 24 hrs by FACS flow cytometry; set-up: concentration or dose not given beside the values
[8] = system: A-375; experiment: Induction of apoptosis in human A375 cells assessed as increase in cytochrome C protein level at 4 uM after 24 hrs by Western blotting; type: functional, cell-based
How it was run: as §1

[9] = system: HOP-62; experiment: Cytotoxicity against human HOP62 cells after 24 hrs by WST-1 assay; type: functional; details: HOP-62, 24 h
[10] = system: KB; experiment: Cytotoxicity against human KB cells after 24 hrs by SRB assay
[11] = system: A-375; experiment: Induction of apoptosis in human A375 cells assessed as increase in PARP protein level at 4 uM after 24 hrs by Western blotting; type: functional, cell-based
How it was run: as §1

[12] = system: MCF7; experiment: Cytotoxicity against human MCF7 cells by sulforhodamine B assay
[13] = system: A-375; experiment: Antitumor activity against human A375 cells assessed as upregulation of p53 protein level at 4 uM after 24 hrs by Western blotting; type: functional, cell-based
How it was run: as §1

[14] = Lipophilicity, log P of the compound; type: physicochemical; details: octanol/water
[15] = system: PC-3; experiment: Cytotoxicity against human PC3 cells after 24 hrs by WST-1 assay; type: functional; details: PC-3, 24 h
[16] = system: A-375; experiment: Cell cycle arrest in human A375 cells assessed as accumulation at G1 phase after 24 hrs by FACS flow cytometry; set-up: concentration or dose not given beside the values
[17] = system: A2780; experiment: Cytotoxicity against human A2780 cells by SRB assay
[18] = Cytotoxicity against human Gurav cells after 24 hrs by WST-1 assay; type: functional
[19] = system: A-375; experiment: Induction of apoptosis in human A375 cells assessed as increase in Caspase 3 activation at 4 uM after 24 hrs by fluorimetry; type: functional, cell-based
How it was run: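 A375 cells exposed to 4 µM compound. Cell lysate incubated with DEVD-AFC substrate, with or without DEVD-CHO inhibitor, at 37 °C for 1 h in a fluorescent caspase-3 kit. Fluorescence read at excitation 400 nm, emission 505 nm.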

[20] = Cytotoxicity against human DWD cells by SRB assay
[21] = system: COLO 205; experiment: Cytotoxicity against human COLO205 cells after 24 hrs by SRB assay; details: COLO 205, 24 h
[22] = system: A-375; experiment: Antitumor activity against human A375 cells assessed as upregulation of p21 protein level at 4 uM after 24 hrs by Western blotting; type: functional, cell-based
How it was run: as §1

[23] = system: SiHa; experiment: Cytotoxicity against human SiHa cells after 24 hrs by SRB assay
[24] = system: A-375; experiment: Induction of apoptosis in human A375 cells assessed as increase in Bax protein level at 4 uM after 24 hrs by Western blotting; type: functional, cell-based
How it was run: as §1

[25] = system: KB; experiment: Cytotoxicity against human KB cells by SRB assay
[26] = Cytotoxicity against human DWD cells after 24 hrs by SRB assay
[27] = system: KB; experiment: Cytotoxicity against human KB cells after 24 hrs by WST-1 assay; type: functional
[28] = system: A2780; experiment: Cytotoxicity against human A2780 cells after 24 hrs by WST-1 assay; type: functional; details: A2780, 24 h

SMILES: COc1cccc2c1C(=O)c1c(O)c3c(c(O)c1C2=O)C[C@@](O)(C(=O)CO)C[C@@H]3O[C@H]1C[C@H](N)[C@H](O)[C@H](C)O1 [DOXORUBICIN]
GI50 [9]: 140 nM
GI50 [12]: 170 nM
GI50 [17]: 160 nM
GI50 [18]: 170 nM
GI50 [25]: 170 nM
GI50 [21]: 140 nM
GI50 [26]: 100 nM
GI50 [23]: 170 nM

SMILES: COc1ccc(-c2nnc(-c3ccc(C(F)(F)F)cc3)o2)cc1OCCCCOc1cc2c(cc1OC)C(=O)N1CCC[C@H]1C=N2
GI50 [1]: 120 nM
GI50 [3]: 110 nM
ΔTm [6]: 2.1 °C
GI50 [9]: 160 nM
GI50 [10]: 150 nM
GI50 [12]: 140 nM
logP [14]: 5.44
GI50 [15]: 160 nM
GI50 [17]: 140 nM
GI50 [18]: 140 nM
GI50 [20]: 150 nM
GI50 [21]: 160 nM
GI50 [23]: 170 nM

SMILES: COc1ccc(-c2nnc(-c3cc(OC)c(OC)c(OC)c3)o2)cc1OCCCCCOc1cc2c(cc1OC)C(=O)N1CCC[C@H]1C=N2
GI50 [1]: 120 nM
Activity [2]: 13.76%
GI50 [3]: 140 nM
Activity [4]: 2.34%
ΔTm [6]: 1.6 °C
Activity [7]: 10.4%
Activity [8]: Active
GI50 [9]: < 100 nM
GI50 [10]: < 100 nM
Activity [11]: Active
GI50 [12]: < 100 nM
logP [14]: 4.53
GI50 [15]: 150 nM
Activity [16]: 73.5%
GI50 [17]: < 100 nM
GI50 [18]: < 100 nM
Activity [19]: Active
GI50 [20]: < 100 nM
GI50 [21]: 120 nM
GI50 [23]: < 100 nM
Activity [24]: Active

SMILES: COc1ccc(-c2nnc(-c3ccc(C(F)(F)F)cc3)o2)cc1OCCCCCOc1cc2c(cc1OC)C(=O)N1CCC[C@H]1C=N2
GI50 [1]: 110 nM
GI50 [3]: < 100 nM
ΔTm [6]: 1.7 °C
GI50 [9]: 130 nM
GI50 [10]: 110 nM
GI50 [12]: < 100 nM
logP [14]: 5.84
GI50 [15]: 130 nM
GI50 [17]: < 100 nM
GI50 [18]: < 100 nM
GI50 [20]: < 100 nM
GI50 [21]: 110 nM
GI50 [23]: 120 nM

SMILES: COc1ccc(-c2nnc(-c3ccc(F)cc3)o2)cc1OCCCOc1cc2c(cc1OC)C(=O)N1CCC[C@H]1C=N2
GI50 [1]: < 100 nM
Activity [2]: 6.79%
GI50 [3]: 150 nM
Activity [4]: 5.06%
ΔTm [6]: 2 °C
Activity [7]: 14.14%
Activity [8]: Active
GI50 [9]: 160 nM
GI50 [10]: 150 nM
Activity [11]: Active
GI50 [12]: < 100 nM
logP [14]: 4.39
GI50 [15]: < 100 nM
Activity [16]: 74%
GI50 [17]: 140 nM
GI50 [18]: 160 nM
Activity [19]: Active
GI50 [20]: < 100 nM
GI50 [21]: < 100 nM
GI50 [23]: 170 nM
Activity [24]: Active

SMILES: COc1ccc(-c2nnc(-c3cc(OC)c(OC)c(OC)c3)o2)cc1OCCCOc1cc2c(cc1OC)C(=O)N1CCC[C@H]1C=N2
GI50 [1]: 120 nM
GI50 [3]: 110 nM
ΔTm [6]: 1.9 °C
GI50 [9]: 170 nM
GI50 [10]: 140 nM
GI50 [12]: < 100 nM
logP [14]: 3.76
GI50 [15]: 140 nM
GI50 [17]: 140 nM
GI50 [18]: 140 nM
GI50 [20]: < 100 nM
GI50 [21]: < 100 nM
GI50 [23]: 180 nM

SMILES: COc1ccc(-c2nnc(-c3ccc(F)cc3)o2)cc1OCCCCCOc1cc2c(cc1OC)C(=O)N1CCC[C@H]1C=N2
GI50 [1]: 150 nM
GI50 [3]: 140 nM
ΔTm [6]: 1.8 °C
GI50 [9]: 120 nM
GI50 [10]: < 100 nM
GI50 [12]: 120 nM
logP [14]: 5.17
GI50 [15]: 160 nM
GI50 [17]: < 100 nM
GI50 [18]: < 100 nM
GI50 [20]: < 100 nM
GI50 [21]: < 100 nM
GI50 [23]: 120 nM

SMILES: COc1cc2c(cc1O)N=C[C@@H]1CCCN1C2=O
Activity [2]: 15.33%
GI50 [3]: 160 nM
Activity [4]: 2.98%
Activity [7]: 8.02%
GI50 [9]: 150 nM
GI50 [12]: 170 nM
logP [14]: 0.88
GI50 [27]: 170 nM
GI50 [15]: 200 nM
GI50 [28]: 140 nM
Activity [16]: 73.66%
GI50 [18]: 160 nM
GI50 [21]: 110 nM
GI50 [23]: 170 nM

Second part, led by results:

ΔTm [6]: 4 °C
logP [14]: 5.07
SMILES: COc1ccc(-c2nnc(-c3ccc(C(F)(F)F)cc3)o2)cc1OCCCOc1cc2c(cc1OC)C(=O)N1CCC[C@H]1C=N2
GI50 [1]: 110 nM
Activity [2]: 17.93%
GI50 [3]: < 100 nM
Activity [4]: 2.26%
Activity [5]: Active
Activity [7]: 7.51%
Activity [8]: Active
GI50 [9]: < 100 nM
GI50 [10]: < 100 nM
Activity [11]: Active
GI50 [12]: 110 nM
Activity [13]: Active
GI50 [15]: 140 nM
Activity [16]: 72.28%
GI50 [17]: < 100 nM
GI50 [18]: < 100 nM
Activity [19]: Active
GI50 [20]: 110 nM
GI50 [21]: < 100 nM
Activity [22]: Active
GI50 [23]: < 100 nM
Activity [24]: Active

ΔTm [6]: 2.1 °C
logP [14]: 4.13
SMILES: COc1ccc(-c2nnc(-c3cc(OC)c(OC)c(OC)c3)o2)cc1OCCCCOc1cc2c(cc1OC)C(=O)N1CCC[C@H]1C=N2
GI50 [1]: 160 nM
GI50 [3]: < 100 nM
GI50 [9]: 130 nM
GI50 [10]: < 100 nM
GI50 [12]: 150 nM
GI50 [15]: 160 nM
GI50 [17]: < 100 nM
GI50 [18]: < 100 nM
GI50 [20]: 120 nM
GI50 [21]: < 100 nM
GI50 [23]: 130 nM

ΔTm [6]: 1.5 °C
logP [14]: 3.92
SMILES: COc1ccc(-c2nnc(-c3ccc(OC)c(OCCCOc4cc5c(cc4OC)C(=O)N4CCC[C@H]4C=N5)c3)o2)cc1OC
GI50 [1]: < 100 nM
GI50 [3]: < 100 nM
GI50 [9]: 130 nM
GI50 [10]: 110 nM
GI50 [12]: < 100 nM
GI50 [15]: < 100 nM
GI50 [17]: 110 nM
GI50 [18]: 110 nM
GI50 [20]: < 100 nM
GI50 [21]: < 100 nM
GI50 [23]: 150 nM

ΔTm [6]: 2.3 °C
logP [14]: 4.28
SMILES: COc1ccc(-c2nnc(-c3ccc(OC)c(OCCCCOc4cc5c(cc4OC)C(=O)N4CCC[C@H]4C=N5)c3)o2)cc1OC
GI50 [1]: 120 nM
GI50 [3]: < 100 nM
GI50 [9]: 130 nM
GI50 [10]: 110 nM
GI50 [12]: < 100 nM
GI50 [15]: 130 nM
GI50 [17]: < 100 nM
GI50 [18]: < 100 nM
GI50 [20]: < 100 nM
GI50 [21]: < 100 nM
GI50 [23]: 130 nM

ΔTm [6]: 2.5 °C
logP [14]: 4.78
SMILES: COc1ccc(-c2nnc(-c3ccc(F)cc3)o2)cc1OCCCCOc1cc2c(cc1OC)C(=O)N1CCC[C@H]1C=N2
GI50 [1]: 170 nM
GI50 [3]: 290 nM
GI50 [9]: 150 nM
GI50 [10]: < 100 nM
GI50 [12]: 160 nM
GI50 [15]: 170 nM
GI50 [17]: < 100 nM
GI50 [18]: 100 nM
GI50 [20]: 130 nM
GI50 [21]: 150 nM
GI50 [23]: < 100 nM
